ChEMBL document CHEMBL2406995, “Cytotoxic indole alkaloids from Tabernaemontana divaricata” (J Nat Prod, 2013)

Experiments:
Type in all cases: functional, cell-based
[1] = Cytotoxicity against human […] cells after 48 hrs by MTT assay
Method in brief: (§1)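 Adherent cells grown in RPMI1640 or DMEM plus 10% FBS at 37 °C, 5% CO2. They were seeded in 96-well plates and left 12 h to adhere before dosing. MTT viability was used to plot growth curves, and IC50 was calculated by Reed and Muench's method.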

SW480 = assay: Cytotoxicity against human SW480 cells after 48 hrs by MTT assay; conditions: SW480, 48 h; method in brief: as §1
MCF7 = assay: Cytotoxicity against human MCF7 cells after 48 hrs by MTT assay; conditions: MCF7, 48 h; method in brief: as §1
A549 = assay: Cytotoxicity against human A549 cells after 48 hrs by MTT assay; conditions: A549, 48 h; method in brief: as §1
HL-60 = assay: Cytotoxicity against human HL60 cells after 48 hrs by MTT assay; conditions: HL-60, 48 h
Method in brief: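 Suspension (leukemia) cells seeded just before drug addition at an initial density of 1 × 10^5 cells/mL. They were grown in RPMI1640 or DMEM with 10% FBS, 5% CO2, 37 °C. Cells were exposed for 48 h to […], 0.32, 1.6, 8 and 40 μM in triplicate, with cisplatin as positive control. Viability was read by MTT and IC50 was derived by Reed and Muench's method.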

SMILES | IC50 [1] [µM] | IC50 (SW480) [µM] | IC50 (MCF7) [µM] | IC50 (A549) [µM] | IC50 (HL-60) [µM]
CC[C@@]12CC[C@@H]3N(C)c4ccc([C@@H]5[C@H]6O[C@H]6[C@@]6(CC)CC(C(=O)OC)=C7Nc8c(cc(O)c(OC)c8OC)[C@@]78CCN5[C@@H]68)cc4[C@@]34CCN(C[C@H]3O[C@H]31)[C@@H]24 [CONOFOLINE] | 10.3 | 13.7 | 14 | 10.3 | 0.8
C/C=C1/CN(C)[C@H]2Cc3c([nH]c4ccccc34)[C@H](c3cc4c5c([nH]c4cc3OC)[C@]3(C(=O)OC)C[C@@H]4C[C@H](CC)[C@@H]3N(CC5)C4)C[C@H]1[C@]2(CO)C(=O)OC | 12.3 | 13.4 | 12.6 | 14.8 | 2.68
C/C=C1/CN(C)[C@H]2Cc3c([nH]c4ccccc34)[C@@H](c3c(O)ccc4c5c([nH]c34)[C@]3(C(=O)OC)C[C@H]4C[C@H](CC)[C@@H]3N(CC5)C4)C[C@@H]1[C@]2(CO)C(=O)OC | 3.75 | 2.72 | 3.02 | 9.4 | 2.9
CC[C@@]12CC(C(=O)OC)=C3Nc4cc5c(cc4[C@@]34CCN(C[C@H]3O[C@H]31)[C@@H]24)[C@@H]1[C@H](O5)[C@@H](O)[C@@]2(CC)CC(C(=O)OC)=C3Nc4c(cc(O)c(OC)c4OC)[C@@]34CCN1[C@@H]24 [CONOPHYLLINE] | 0.35 | 1.49 | 1.02 | 0.21 | 0.17
CC[C@H]1C[C@H]2C[C@H]3c4[nH]c5ccc(OC)cc5c4CCN([C@@H]13)[C@@H]2CC(C)=O | 14.8 | 13 | 13.2 | 28.5 | 3.88
CC[C@H]1C[C@@H]2CN3CCc4c([nH]c5c([C@H]6C[C@H]7[C@]8(C(=O)OC)CO[C@H](N(C)[C@H]8Cc8c6[nH]c6ccccc86)[C@@]76O[C@@H]6C)c(OC)ccc45)[C@](C(=O)OC)(C2)[C@H]13 | 3.41 | 2.59 | 3.1 | 3.52 | 0.79
C/C=C1/CN(C)[C@H]2Cc3c([nH]c4ccccc34)[C@H](c3cc4[nH]c5c(c4cc3OC)CCN3C[C@H]4C[C@H](CC)[C@H]3[C@H]5C4)C[C@H]1[C@]2(CO)C(=O)OC | 14.8 | 13 | 13.2 | 28.5 | 3.88
C/C=C1/CN(C)[C@H]2Cc3c([nH]c4ccccc34)[C@H](c3cc4[nH]c5c(c4cc3OC)CCN3C[C@H]4C[C@H](CC)[C@H]3[C@@]5(C(=O)OC)C4)C[C@H]1[C@]2(CO)C(=O)OC | 9.86 | 16.5 | 13.3 | 16.5 | 2.35
